Entries after “also recorded” stand apart in the source; their conditions may differ.
Tests used:
[1] = test system: mushroom tyrosinase (EC 1.14.18.1); test: In vitro mushroom tyrosinase inhibition assay; type: biochemical; details: SAR discussion
[2] = biological target: mushroom tyrosinase (Agaricus bisporus, UniProt C7FF04); test: Kinetic study of tyrosinase inhibition; type: biochemical
Procedure, shortened: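 Mushroom tyrosinase diphenolase activity; test compound in DMSO, pre-incubated 20 min at 28 °C with enzyme (added as 600 U mL−1 solution) in 50 mM phosphate buffer pH 6.8. Inhibitor 5–50 µM; L-Dopa 0.1–1.5 mM. Dopachrome at 490 nm read each minute for 10 min; initial velocity from linear segment. Lineweaver–Burk plots gave Km and Vmax; Ki from slope versus inhibitor concentration.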

Sequence of mushroom tyrosinase (C7FF04 1-392): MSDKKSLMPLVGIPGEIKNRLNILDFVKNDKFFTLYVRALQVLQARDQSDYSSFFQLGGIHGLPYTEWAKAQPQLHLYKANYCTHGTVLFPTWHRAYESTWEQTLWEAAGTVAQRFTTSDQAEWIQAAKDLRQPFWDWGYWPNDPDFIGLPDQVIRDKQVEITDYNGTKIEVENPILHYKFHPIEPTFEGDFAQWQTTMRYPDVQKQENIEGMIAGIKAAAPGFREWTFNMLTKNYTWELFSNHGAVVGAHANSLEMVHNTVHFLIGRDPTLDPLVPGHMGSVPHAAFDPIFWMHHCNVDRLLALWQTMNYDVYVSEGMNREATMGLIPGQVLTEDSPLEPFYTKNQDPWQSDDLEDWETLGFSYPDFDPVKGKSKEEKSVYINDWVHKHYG

| SMILES | activity against tyrosinase (in words) [1] | Ki [2] [µM] | type of inhibition ([2]; Lineweaver-Burk plot, L-Dopa substrate) |
| --- | --- | --- | --- |
| CC1(C)CC(=O)C2=C(C1)OC(N)=C(C#N)C2c1ccc(OCc2ccc(F)cc2)cc1 (stereo not drawn) [6c, 2-Amino-4-(4-((4-fluorobenzyl)oxy)phenyl)-7,7-dimethyl-5-oxo-5,6,7,8-tetrahydro-4H-chromene-3-carbonitrile] | no activity |  |  |
| CC1(C)CC(=O)C2=C(C1)OC(N)=C(C#N)C2c1ccc(OCc2ccc(C#N)cc2)cc1 (stereo not drawn) [6f, 2-Amino-4-(4-((4-cyanobenzyl)oxy)phenyl)-7,7-dimethyl-5-oxo-5,6,7,8-tetrahydro-4H-chromene-3-carbonitrile] |  | 16.1 | competitive inhibition; also recorded: competitive inhibitor |
